The subject of one data set is HEK293T. Kind of data set: Inhibition of TEAD (unknown origin) transfected in HEK293T cells assessed as inhibition of TEAD transcriptional activity at 10 uM measured after 16 hrs by luciferase reporter gene assay. As to conditions: Homo sapiens. The format is cell-based. Put shortly:
(§1)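 HEK293T cells transfected with a TEAD luciferase reporter (8xGTIIC-Luciferase) and treated at 10 µM for 16 h. References were dasatinib at 100 nM and MGH-CP1 at 10 µM. β-Galactosidase activity used both to normalize luciferase and to estimate cytotoxicity; viability also checked visually. At least three independent experiments in biological triplicate; Kruskal-Wallis tests.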
On the technique in general: Reporter assays use an easily measured gene product as a stand-in for the process of interest.

A further data set deals with HEK-293T. Kind of data set: Cytotoxicity against human HEK293T cells transfected with TEAD assessed as reduction of beta-galactosidase activity at 10 uM measured after 16 hrs by luciferase reporter gene assay. The format is cell-based. An outline of the steps: as §1
The nature of data set [1]: Inhibition of TEAD (unknown origin) transfected in HEK293T cells assessed as inhibition of TEAD transcriptional activity measured after 24 hrs by luciferase reporter gene assay. The conditions noted are these: Homo sapiens, HEK-293T. It counts as cell-based.
The target in data set [2] is T1, Transcriptional enhancer factor TEF-4 (Homo sapiens, UniProt Q15562). Kind of data set: Binding affinity to external surface of N-terminal His6-tagged human TEAD2 (217 to 447 residues) expressed in Escherichia coli BL21(DE3) assessed as melting temperature by Nano Differential scanning fluorometry. Put shortly: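 Thermal stability of hTEAD2_217-447 measured by NanoDSF, which reads intrinsic aromatic-residue fluorescence, with and without ligand.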
T1 sequence (Q15562 whole entry, the tested form may be a part): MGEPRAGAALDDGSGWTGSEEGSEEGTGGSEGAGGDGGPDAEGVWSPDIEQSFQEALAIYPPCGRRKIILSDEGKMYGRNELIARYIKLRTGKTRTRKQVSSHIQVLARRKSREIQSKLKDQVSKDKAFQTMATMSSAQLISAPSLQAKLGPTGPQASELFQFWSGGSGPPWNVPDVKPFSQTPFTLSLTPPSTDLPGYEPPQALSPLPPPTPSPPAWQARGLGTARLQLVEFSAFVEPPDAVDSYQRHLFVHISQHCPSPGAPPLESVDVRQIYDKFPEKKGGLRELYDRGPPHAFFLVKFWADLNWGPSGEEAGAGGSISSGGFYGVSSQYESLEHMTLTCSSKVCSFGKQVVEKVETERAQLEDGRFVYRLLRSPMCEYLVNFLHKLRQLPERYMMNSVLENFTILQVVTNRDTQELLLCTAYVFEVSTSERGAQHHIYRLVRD
(In DSF a fluorescence change marks the thermal transition of the protein.)

For data set [3], the target named is T1, Transcriptional enhancer factor TEF-4. Kind of data set: Binding affinity to eGFP-fused human TEAD2 (217 to 447 residues) expressed in CHO-K1 cells by microscale thermophoresis analysis. Put shortly:
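MST on GFP-labeled hTEAD2_217-447 in CHO-K1 cell lysate, MST power 40%. hYAP_50-102 used as control binder. Kd determined; triplicate runs on three independent cell cultures, mean ± SD.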
A general note: In MST a laser heats a spot of the sample, and binding alters the fluorescence response.

Data set [4] in a line: Inhibition of TEAD (unknown origin) transfected in HEK293T cells assessed as inhibition of TEAD transcriptional activity measured after 16 hrs by luciferase reporter gene assay. It counts as cell-based. As to conditions: Homo sapiens, HEK-293T. Put shortly: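 HEK293T cells transfected with the 8xGTIIC-Luciferase TEAD reporter. Dose-response curves used to derive IC50, with luciferase normalized to β-galactosidase.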

Data set [5] relates to MDA-MB-231. The data set can be described thus: Inhibition of YAP/TAZ-TEAD interaction in human MDA-MB-231 cells assessed as reduction in AXL protein expression at 10 uM measured after 48 hrs by western blot analysis. It counts as cell-based. Put shortly: (§2)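 MDA-MB-231 cells grown in DMEM with 0.2% heat-inactivated FBS and 2 mM L-glutamine, and exposed to 10 µM for 48 h, with dasatinib at 100 nM as control. Total extracts prepared in RIPA-based buffer with protease/phosphatase inhibitors, then Western blot. At least three independent experiments in biological triplicate.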

The test system of data set [6] is MDA-MB-231. The data set can be described thus: Inhibition of YAP/TAZ-TEAD interaction in human MDA-MB-231 cells assessed as reduction in CTGF protein expression at 10 uM measured after 48 hrs by western blot analysis. The format is cell-based. Put shortly:
as §2

Data set [7] concerns MDA-MB-231. Kind of data set: Inhibition of YAP/TAZ-TEAD interaction in human MDA-MB-231 cells assessed as reduction in Cyr61 protein expression at 10 uM measured after 48 hrs by western blot analysis. It counts as cell-based. Put shortly: as §2
Data set [8] deals with MDA-MB-231. Kind of data set: Inhibition of YAP/TAZ-TEAD interaction in human MDA-MB-231 cells assessed as reduction in Survivin protein expression at 10 uM measured after 48 hrs by western blot analysis. It counts as cell-based. An outline of the steps:
as §2

For data set [9], the system named is MDA-MB-231. The data set can be described thus: Inhibition of YAP/TAZ-TEAD interaction in human MDA-MB-231 cells assessed as reduction in AXL mRNA expression at 10 uM measured after 24 hrs by qRT-PCR analysis. It counts as cell-based. Put shortly: (§3)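 MDA-MB-231 cells exposed to 10 µM for 24 h, with DMSO and dasatinib (100 nM) as controls. Total RNA purified, integrity checked on agarose gel. RT-qPCR with gene-specific primers; relative expression by 2^-ΔΔCt normalized to MAN2B1. At least triplicates; Kruskal-Wallis tests.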

Data set [10] relates to MDA-MB-231. Kind of data set: Inhibition of YAP/TAZ-TEAD interaction in human MDA-MB-231 cells assessed as reduction in CTGF mRNA expression at 10 uM measured after 24 hrs by qRT-PCR analysis. It counts as cell-based. Put shortly: as §3
In data set [11] the test system is MDA-MB-231. The data set can be described thus: Inhibition of YAP/TAZ-TEAD interaction in human MDA-MB-231 cells assessed as reduction in Cyr61 mRNA expression at 10 uM measured after 24 hrs by qRT-PCR analysis. The format is cell-based. An outline of the steps: as §3
Data set [12] has as its system MDA-MB-231. The data set can be described thus: Antiproliferative activity against human MDA-MB-231 cells assessed as reduction in cell proliferation at 5 uM measured after 48 hrs by IncuCyte live-cell imaging assay. The format is functional. Put shortly: (§4)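 MDA-MB-231 cells plated in triplicate at low density (2.5 × 10³ cells/well) in low serum (0.2%). Test agent added at several concentrations 24 h after plating. Cell number tracked by live-cell imaging every 3 h for up to 72 h; independent triplicates, mean ± SD, n = 3.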

Data set [13] deals with MDA-MB-231. The data set can be described thus: Antiproliferative activity against human MDA-MB-231 cells assessed as reduction in cell proliferation at 10 uM measured after 48 hrs by IncuCyte live-cell imaging assay. It counts as functional. An outline of the steps: as §4
The test system of data set [14] is HeLa. The data set can be described thus: Inhibition of YAP/TAZ-TEAD interaction in human HeLa cells assessed as reduction in AXL protein expression at 10 uM measured after 48 hrs by western blot analysis. It counts as cell-based.
The test system of data set [15] is HeLa. The data set can be described thus: Inhibition of YAP/TAZ-TEAD interaction in human HeLa cells assessed as reduction in CTGF protein expression at 10 uM measured after 48 hrs by western blot analysis. The format is cell-based.
Data set [16] has as its system HeLa. Kind of data set: Inhibition of YAP/TAZ-TEAD interaction in human HeLa cells assessed as reduction in Cyr61 protein expression at 10 uM measured after 48 hrs by western blot analysis. It counts as cell-based.
Data set [17] deals with HeLa. The data set can be described thus: Inhibition of YAP/TAZ-TEAD interaction in human HeLa cells assessed as reduction in Survivin protein expression at 10 uM measured after 48 hrs by western blot analysis. It counts as cell-based.
For data set [18], the system named is HeLa. The data set can be described thus: Inhibition of YAP/TAZ-TEAD interaction in human HeLa cells assessed as reduction in AXL mRNA expression at 10 uM measured after 24 hrs by qRT-PCR analysis. It counts as cell-based.
The subject of data set [19] is HeLa. The data set can be described thus: Inhibition of YAP/TAZ-TEAD interaction in human HeLa cells assessed as reduction in CTGF mRNA expression at 10 uM measured after 24 hrs by qRT-PCR analysis. The format is cell-based.
The subject of data set [20] is HeLa. Kind of data set: Inhibition of YAP/TAZ-TEAD interaction in human HeLa cells assessed as reduction in Cyr61 mRNA expression at 10 uM measured after 24 hrs by qRT-PCR analysis. It counts as cell-based.
Data set [21] deals with SH-SY5Y. The data set can be described thus: Effect on AXL protein expression in human SH-SY5Y cells lacking YAP/TAZ expression at 10 uM measured after 48 hrs by western blot analysis. The format is functional, cell-based.
For data set [22], the system named is SH-SY5Y. Kind of data set: Effect on CTGF protein expression in human SH-SY5Y cells lacking YAP/TAZ expression at 10 uM measured after 48 hrs by western blot analysis. The format is functional, cell-based.
Data set [23] relates to SH-SY5Y. Kind of data set: Effect on Cyr61 protein expression in human SH-SY5Y cells lacking YAP/TAZ expression at 10 uM measured after 48 hrs by western blot analysis. It counts as functional, cell-based.
In data set [24] the test system is SH-SY5Y. Kind of data set: Effect on Survivin protein expression in human SH-SY5Y cells lacking YAP/TAZ expression at 10 uM measured after 48 hrs by western blot analysis. The format is functional, cell-based.
In data set [25] the test system is SH-SY5Y. Kind of data set: Effect on AXL mRNA expression in human SH-SY5Y cells lacking YAP/TAZ expression at 10 uM measured after 24 hrs by qRT-PCR analysis. It counts as functional, cell-based.
In data set [26] the test system is SH-SY5Y. The data set can be described thus: Effect on CTGF mRNA expression in human SH-SY5Y cells lacking YAP/TAZ expression at 10 uM measured after 24 hrs by qRT-PCR analysis. It counts as functional, cell-based.
Data set [27] deals with SH-SY5Y. The data set can be described thus: Effect on Cyr61 mRNA expression in human SH-SY5Y cells lacking YAP/TAZ expression at 10 uM measured after 24 hrs by qRT-PCR analysis. The format is functional, cell-based.
A short description of data set [28]: Inhibition of TEAD4/Yap1 (unknown origin) interaction measured after 24 hrs by fluorescence polarization assay. The arrangement: species or system Homo sapiens.

Active and inactive are the calls of the source. No cut-off for these calls is given here.

The inhibition is the drop in the measured response relative to a control, in per cent. As for `O=C(O)CCCn1cc(C(=O)NCCc2ccccc2)c(-c2ccc(Cl)c(Cl)c2)n1`, in the data set with HEK293T, the inhibition entry was “inactive”.

Take `NCCCn1cc(C(=O)NCc2ccccc2)c(-c2ccc(Cl)c(Cl)c2)n1`: the Activity result with HEK-293T is listed as “Toxic”.

A word on the IC50: it is the concentration needed to halve the response being measured. Consider `COc1ccc2c(c1)/C(=N/NC(=O)c1nnn(-c3ccccc3N)c1-c1ccc(Cl)c(Cl)c1)C(=O)N2`, for which the IC50 in data set [1] worked out at 1.7 µM.

As to `NCCCn1cc(C(=O)NCCc2ccccc2)c(-c2ccc(Cl)c(Cl)c2)n1`, the Activity entry in the data set with HEK-293T is recorded as “Toxic”.

`O=C(O)c1cccnc1Nc1cccc(C(F)(F)F)c1`: the Tm in [2] turned out to be 50.3 °C.

For the compound `NCCn1cc(C(=O)NCc2ccccc2)c(-c2ccc(Cl)c(Cl)c2)n1`, the Activity entry in the data set on HEK-293T is on record as “Toxic”.

Turning to `NCCCCn1cc(C(=O)NCc2ccccc2)c(-c2ccc(Cl)c(Cl)c2)n1`, in the data set on HEK-293T, the Activity entry was “Toxic”.

On to `O=C(O)CCn1cc(C(=O)NCc2ccccc2)c(-c2ccc(Cl)c(Cl)c2)n1`, for which the inhibition result in the data set on HEK293T was “inactive”.

Consider `Nc1nonc1-n1nnc(C(=O)N/N=C2\C(=O)Nc3ccccc32)c1-c1ccc(Cl)c(Cl)c1`, for which the IC50 in data set [1] was 6.5 µM.

By Kd is commonly meant the free concentration of one partner at which half of the binding sites on the other are occupied at equilibrium, for simple one-to-one binding. For the compound `CCOC(=O)c1cn(CCCCN)nc1-c1ccc(Cl)c(Cl)c1`, in [3], the Kd came out at 35 µM. Also, the inhibition entry in the data set on HEK293T, in the data set on MDA-MB-231 [5], with MDA-MB-231 [6], in the data set with MDA-MB-231 [7], in the data set with MDA-MB-231 [8] and in the data set with MDA-MB-231 [9] was “Active” each time. In addition, the inhibition result with MDA-MB-231 [10], in the data set with MDA-MB-231 [11], with HeLa [14], in the data set with HeLa [15], in the data set with HeLa [16] and with HeLa [17] was “Active” in each case. Besides, the inhibition result in the data set on HeLa [18], with HeLa [19] and in the data set with HeLa [20] was “Active” each time. In addition, the IC50 in [4] amounted to 4.5 µM. The inhibition at 5 µM in the data set on MDA-MB-231 [12] amounted to 40%. Moreover, the inhibition at 10 µM with MDA-MB-231 [13] came out at 60%. In addition, the outcome with SH-SY5Y [21], in the data set with SH-SY5Y [22], with SH-SY5Y [23], in the data set on SH-SY5Y [24], in the data set with SH-SY5Y [25] and in the data set on SH-SY5Y [26] was inactive. The outcome in the data set on SH-SY5Y [27] was inactive.

By EC50 is commonly meant the concentration that produces a half-maximal response. In data set [28], `O=C(CCl)c1ccccc1Nc1cccc(C(F)(F)F)c1` gave an EC50 of 5.9 µM. This counts as single-digit micromolar.

Regarding `O=C(O)CCn1cc(C(=O)NCCc2ccccc2)c(-c2ccc(Cl)c(Cl)c2)n1`, the Kd in data set [3] stood at 5.1 µM. Moreover, the inhibition entry in the data set on HEK293T was “inactive”.

Turning to `O=C(O)CCCn1cc(C(=O)NCc2ccccc2)c(-c2ccc(Cl)c(Cl)c2)n1`, in data set [3], the Kd came out at 4.6 µM. For the same compound, the inhibition entry with HEK293T is “inactive”.

Turning to `CCOC(=O)c1cn(CCCN)nc1-c1ccc(Cl)c(Cl)c1`, the inhibition result in the data set with HEK293T was “Active”.

Take `NCCCCn1cc(C(=O)NCCc2ccccc2)c(-c2ccc(Cl)c(Cl)c2)n1`: in the data set with HEK-293T, the Activity result is reported as “Toxic”.

For the origin of these results see ChEMBL document CHEMBL5032518, “Discovery of a cryptic site at the interface 2 of TEAD - Towards a new family of YAP/TAZ-TEAD inhibitors” (Eur J Med Chem, 2021).
